mIAP inh = inhibitors of mouse IAP, primary screen, biochemical, luminescence, uHTS | 330,000 compounds, 0.2% hits | inhibition, % at 10 µM | purified mouse IAP, CDP-Star luminescence, 30 min | intestinal alkaline phosphatase [Mus musculus];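 active = inhibition of at least 40% at 10 µM in the primary screen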;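 also: plate controls were DMSO with enzyme for no effect and no enzyme wells for full effect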
mIAP activ = activators of mouse IAP, primary screen, biochemical, luminescence, uHTS; muIAP, CDP-Star luminescence, 30 min; active compounds read high; 1 = vehicle-only enzyme signal, 0 = enzyme-free wells; intestinal alkaline phosphatase [Mus musculus]; 330,000 compounds, 0.24% hits; activation factor at 10 µM;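 active = activation factor of at least 2 at 20 µM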
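System: mouse IAP enzyme. Reagent: CDP-Star chemiluminescent phosphatase substrate. Benchmarks: DMSO wells, no-enzyme wells. Times: 30 min enzyme-substrate-compound incubation at room temperature. Detection: luminescence from enzymatic CDP-Star hydrolysis. Doses: test compounds delivered from DMSO solution.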
bIAP activator = bovine intestinal alkaline phosphatase activators, primary screen, biochemical, bovine IAP, CDP-star luminescence; 200,000 compounds, 0.17% hits; alkaline phosphatase, intestinal [Bos taurus]; activation factor at 20 µM; purified bovine IAP, 30 min; active compounds read high; fold of DMSO-control signal, blank-subtracted;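 active = activation factor of 2 or more at 20 µM, a signal rise over negative controls twice the positive control's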
hIAP inh = human IAP inhibitors, primary screen, biochemical, luminescence, uHTS | Intestinal-type alkaline phosphatase (Homo sapiens), P09923 | purified IAP, CDP-Star luminescence, 30 min | inhibition, % at 10 µM | 330,000 compounds, 0.12% hits | AID 2544, 2010;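 active = inhibition reaching a set limit with compound at 10 µM in the primary screen, cut at about 35% in these data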;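 also: plate controls were DMSO wells with enzyme for no effect and no-enzyme buffer wells for full effect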
Target sequence (P09923 whole entry, looked up): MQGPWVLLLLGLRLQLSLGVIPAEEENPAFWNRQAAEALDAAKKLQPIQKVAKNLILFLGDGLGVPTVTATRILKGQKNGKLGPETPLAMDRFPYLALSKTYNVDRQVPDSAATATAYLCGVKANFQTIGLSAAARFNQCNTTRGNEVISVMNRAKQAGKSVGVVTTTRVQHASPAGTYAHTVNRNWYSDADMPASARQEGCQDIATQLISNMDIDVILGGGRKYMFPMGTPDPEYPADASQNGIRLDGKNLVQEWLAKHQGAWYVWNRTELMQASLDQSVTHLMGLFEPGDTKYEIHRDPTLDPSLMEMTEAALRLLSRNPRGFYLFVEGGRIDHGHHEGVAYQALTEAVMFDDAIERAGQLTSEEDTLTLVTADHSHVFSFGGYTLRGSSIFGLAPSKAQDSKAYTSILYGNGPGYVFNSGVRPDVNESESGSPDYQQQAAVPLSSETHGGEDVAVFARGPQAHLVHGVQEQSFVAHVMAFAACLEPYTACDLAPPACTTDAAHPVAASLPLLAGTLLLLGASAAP
bIAP inh = bovine intestinal alkaline phosphatase inhibitors, primary screen, selectivity assay for TNAP inhibitor project, biochemical, bovine IAP, CDP-star luminescence; alkaline phosphatase, intestinal [Bos taurus]; purified bovine IAP, 30 min; inhibition, % at 20 µM; 190,000 tested, under 10 active;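 active = over 50% inhibition of intestinal alkaline phosphatase at 20 µM in the single-dose screen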
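Assay system – bovine IAP enzyme · Quantity – bovine IAP at 1/65,000,000 final dilution · Detection – CDP-star luminescence signal · Times – 30 min reaction at room temperature · Also added – CDP-star substrate at 30 µM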
hIAP activ = human IAP activators, primary screen, biochemical, luminescence, uHTS; Intestinal-type alkaline phosphatase (Homo sapiens), P09923; purified human IAP, CDP-Star luminescence, 30 min; active compounds read high; 1 = vehicle-only enzyme, 0 = enzyme-free background; activation factor at 10 µM; 330,000 compounds, 0.16% hits;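 active = activation factor of the enzyme at least 2-fold when tested at 20 µM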
Numbers without * were called inactive. Sampled rows, rich in hits. Any-hit rate of the full collection: about 0.77%.

Cc1ccc(OCC(=O)NN=C2C3CC4CC(C3)CC2C4)cc1 was read as mIAP inh -7, mIAP activ 1.1, hIAP inh -3 and hIAP activ 1.
For Cc1cccc(C(C)C)c1NC(=O)COC(=O)Cc1ccsc1 the results were mIAP inh 1, mIAP activ 0.99, bIAP activator 4.1*, hIAP inh 12, bIAP inh -307 and hIAP activ 0.88.
CC1=C([N+](=O)[O-])C(c2ccccc2)NC(=O)N1 (centres undefined) was read as mIAP inh -1, mIAP activ 1, hIAP inh 2 and hIAP activ 0.98.
For O=C(N/N=C/c1ccc(O)cc1)c1cc(-c2ccc3c(c2)OCO3)n[nH]1 the results were mIAP inh 14, mIAP activ 0.86, bIAP activator 0.9, hIAP inh 36*, bIAP inh 11 and hIAP activ 0.65.
`O=C(Nc1cc(Cl)cc(Cl)c1)N1CCCC1` gave mIAP inh -112, mIAP activ 2.1*, hIAP inh 3 and hIAP activ 0.97.
`Cc1ccccc1CSCC(=O)NCc1ccco1` gave mIAP inh -1, mIAP activ 1, bIAP activator 2.2*, hIAP inh 6, bIAP inh -124 and hIAP activ 0.94.
N#CC1=C(S)N(c2ccccc2)C(c2ccc(-c3cc(Cl)ccc3Cl)o2)NC1=O (centres undefined) was read as mIAP inh 16, mIAP activ 0.83, bIAP activator 2*, hIAP inh 5, bIAP inh -101 and hIAP activ 0.95.
For Cc1cc([N+](=O)[O-])cc(/C=N\NC(=O)C2COc3ccccc3O2)c1O (centres undefined) the results were mIAP inh 42*, mIAP activ 0.58, hIAP inh -34 and hIAP activ 1.3.
CC(=O)c1cccc(NS(=O)(=O)c2ccc(C(=O)Nc3ccccc3)cc2)c1 was read as mIAP inh -10, mIAP activ 1.1, hIAP inh 30 and hIAP activ 0.7.
For COc1ccc(C(CC(=O)Nc2cc(OC)cc(OC)c2)n2cccc2)cc1 (centres undefined) the results were mIAP inh -122, mIAP activ 2.2*, bIAP activator 0.9, hIAP inh -20, bIAP inh 10 and hIAP activ 1.2.
O=C(CSc1ccccn1)Nc1cccc2ccccc12 was read as mIAP inh 68*, mIAP activ 0.32, bIAP activator 0.9, hIAP inh 5, bIAP inh 11 and hIAP activ 0.95.
`Cc1ccc2nc(N3C(=O)C(O)=C(C(=O)c4ccc(C)o4)C3c3ccco3)sc2c1` (centres undefined) gave mIAP inh 50*, mIAP activ 0.5, hIAP inh -22 and hIAP activ 1.2.
C=CCn1c2ccccc2c2nnc(SCCCn3c(=O)[nH]c4ccccc43)nc21 was read as bIAP activator 2* and bIAP inh -99.
For CCOC(=O)c1cnc(SCC(=O)c2ccc(C)cc2)nc1N the results were mIAP inh 2, mIAP activ 0.97, bIAP activator 0.9, hIAP inh 13, bIAP inh 7 and hIAP activ 0.87.
Cc1cc(C)cc(NC(=S)NCc2ccc3[nH]c4c(c3c2)CCCC4)c1 was read as mIAP inh -175, mIAP activ 2.8*, bIAP activator 0.9, hIAP inh 10, bIAP inh 12 and hIAP activ 0.9.
Nc1ccc(S(=O)(=O)NNC(=O)C(=O)NNc2ccccn2)cc1 was read as mIAP inh 27, mIAP activ 0.73, bIAP activator 1.3, hIAP inh -166, bIAP inh -30 and hIAP activ 2.7*.
For OC[C@@H]1[C@@H](c2ccccc2)C(c2ccc(F)cc2)=NN1c1ccccc1 the results were mIAP inh -84 and mIAP activ 1.8.
Screening CCOC(=O)N1N=C(c2ccc(OC)cc2)CC1(O)C(F)(F)F (centres undefined) returned mIAP inh 9, mIAP activ 0.91, bIAP activator 1.1, hIAP inh -19, bIAP inh -8 and hIAP activ 1.2.
For Cc1cccc(N2CCN(C(=O)c3ccc4c(c3)NC(=O)C(CSCc3cccc(F)c3)N4)CC2)c1C (centres undefined) the results were mIAP inh 10, mIAP activ 0.9, hIAP inh 23 and hIAP activ 0.77.
Screening O=C(NCCS(=O)(=O)N1CCN(c2cccc(Cl)c2)CC1)c1ccc2c(c1)OCO2 returned mIAP inh -4, mIAP activ 1, hIAP inh 12 and hIAP activ 0.88.
For CCOC(=O)N1CCC(N2C(=O)c3ccc(C(=O)NCCOC)cc3C2=O)CC1 the results were mIAP inh -6, mIAP activ 1.1, hIAP inh 3 and hIAP activ 0.97.
Screening CC(=O)Nc1ccc(S(=O)(=O)Nc2ccccn2)cc1 returned mIAP inh 9, mIAP activ 0.91, bIAP activator 1, hIAP inh -9, bIAP inh 4 and hIAP activ 1.1.
C[C@H](CO)N1C[C@H](C)[C@H](CN(C)S(=O)(=O)c2cn(C)cn2)Oc2ccc(NC(=O)Nc3ccc(C(F)(F)F)cc3)cc2CC1=O was read as mIAP inh -169, mIAP activ 2.7*, hIAP inh -8 and hIAP activ 1.1.
`COC(=O)C1=C(C)N(Cc2ccccc2)C(=NCCc2cccnc2)N[C@H]1c1ccc(Br)cc1` gave mIAP inh -20, mIAP activ 1.2, hIAP inh 7 and hIAP activ 0.93.
Screening Cc1cc(NC(=O)Nc2ccccc2F)ccc1Br returned mIAP inh -205, mIAP activ 3.1*, bIAP activator 0.9, hIAP inh -5, bIAP inh 6 and hIAP activ 1.1.
